Assay [1] has as its system MCF7. Description: Down regulation of estrogen receptor expression in MCF7 cells at 1 nM after 24 hrs. It counts as functional, cell-based. The following applies: Homo sapiens. Summed up:
(§1)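 MCF-7 cells were kept at least 2 days in phenol red-free DMEM with 10% charcoal-stripped FBS, seeded on glass coverslips at 10^4 cells/cm2, and treated 2 days later for 24 h. After fixation they were immunostained for ERα with HC-20 rabbit antiserum (1:40, 60 min, Triton-permeabilized) and Texas Red amplification. Median nuclear gray level was measured over about 80–120 nuclei per culture and expressed relative to untreated control. Statistics: Kruskal–Wallis with Dunn's test.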

For assay [2], the system named is MCF7. The experiment in a line: Inhibition of increase in proliferation of estrogen receptor expressing MCF7 cells at 10 uM after 3 days. It is filed as functional, cell-based. Conditions: Homo sapiens.
For assay [3], the system named is MCF7. Description: Increase in proliferation of estrogen receptor expressing MCF7 cells at 1 uM after 3 days. Conditions: Homo sapiens. It is filed as functional, cell-based. Summed up: (§2)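 Cells were held at least 2 days in phenol red-free DMEM with 10% charcoal-stripped FBS at 37 °C and 5% CO2, then plated at 10^4 cells/cm2. On day 1 the medium was replaced with medium containing compound at 10^-6 M. On day 4 cells were trypsinized and counted electronically. Values are % of untreated control, mean of four determinations ±SD, by ANOVA with Dunnett's test.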

For assay [4], the target named is T1, Estrogen receptor (Homo sapiens) (UniProt P03372).
T1 sequence (whole entry): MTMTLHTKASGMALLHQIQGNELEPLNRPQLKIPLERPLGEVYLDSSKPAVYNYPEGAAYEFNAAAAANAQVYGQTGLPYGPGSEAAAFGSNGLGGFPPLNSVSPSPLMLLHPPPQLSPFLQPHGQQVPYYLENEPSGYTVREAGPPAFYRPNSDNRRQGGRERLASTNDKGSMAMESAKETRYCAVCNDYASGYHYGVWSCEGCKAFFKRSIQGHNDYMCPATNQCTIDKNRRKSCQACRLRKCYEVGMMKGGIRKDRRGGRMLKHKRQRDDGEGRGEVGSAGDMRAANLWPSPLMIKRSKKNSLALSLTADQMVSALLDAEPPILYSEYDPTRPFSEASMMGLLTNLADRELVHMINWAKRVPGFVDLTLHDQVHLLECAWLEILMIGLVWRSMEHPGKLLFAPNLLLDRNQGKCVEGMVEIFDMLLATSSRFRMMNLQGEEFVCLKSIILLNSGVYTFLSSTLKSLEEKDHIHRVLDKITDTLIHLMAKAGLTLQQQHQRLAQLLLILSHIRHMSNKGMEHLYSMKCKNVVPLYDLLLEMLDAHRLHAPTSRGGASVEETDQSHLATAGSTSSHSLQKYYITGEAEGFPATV
The experiment in a line: Displacement of [3H]17beta-estradiol from estrogen receptor relative to estradiol. Summed up:
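Purified recombinant human ERα, diluted in 1 mg/mL BSA, adsorbed onto hydroxyapatite, washed, then incubated overnight at 0–4 °C with 1 nM [3H]E2 plus increasing amounts of cold E2 or test compound. HAP-bound radioactivity was extracted with ethanol and counted by liquid scintillation. RBA = […] × 100.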

For assay [5], the system named is MDA-MB-231. The experiment in a line: Effect on proliferation of estrogen receptor deficient MDA-MB-231 cells at 1 uM after 3 days. It is filed as functional, cell-based. The following applies: Homo sapiens. Summed up: as §2
For assay [6], the system named is MCF7. The experiment in a line: Down regulation of estrogen receptor expression in MCF7 cells at 1 uM after 24 hrs. The following applies: Homo sapiens. It counts as functional, cell-based. The method in brief:
as §1

The subject of assay [7] is MCF7. The experiment in a line: Abrogation of estrogen receptor down regulation in MCF7 cells at 10 uM after 7 hrs. Conditions: Homo sapiens.
The target in assay [8] is T2, Estrogen receptor (Homo sapiens, UniProt P03372).
T2 sequence (P03372 whole entry): T1 sequence (whole entry)
Description: Activity at ER assessed as enhancement of estrogen response element-driven gene transactivation in MVLN cells after 24 hrs by luciferase reporter gene assay relative to control.

Structures are written as SMILES. pEC50: −log10 of the molar value. Calls of active or inactive are those of the source. No cut-off for these calls is given here. Residues, ends and D or L forms follow the SMILES beside them. *: point of attachment. Cbz = O=C(OCc1ccccc1)*

Regarding `C[C@]12CC[C@@H]3c4ccc(O)cc4CC[C@H]3[C@@H]1CC[C@@H]2O`, the outcome in assay [1] was Active.

On to `C[C@]12CC[C@@H]3c4ccc(O)cc4C[C@@H](CCCCCCCCC[S+]([O-])CCCC(F)(F)C(F)(F)F)[C@H]3[C@@H]1CC[C@@H]2O` (some centres undefined), for which the result in assay [2] was Active.

For the compound `Cc1ccccc1Cc1c(NC2CCCC2)c2ccccc2oc1=O`, the result in assay [3] and in assay [6] was Active. The compound also came in with an RBA in assay [4] below 0.1%. Further, the outcome in assay [5] was inactive.

For `CC(C)C[C@@H](C=O)NC(=O)[C@H](CC(C)C)NC(=O)[C@H](CC(C)C)NC(=O)OCc1ccccc1` (Cbz-Leu-Leu-Leu-aldehyde), the result in assay [7] was Active.

Take `CCCCCNc1c(Cc2ccccc2C)c(=O)oc2cc(OC)ccc12`: the result in assay [5] was inactive.

With `Cc1ccccc1Cc1c(NC2CCCCC2)c2ccccc2oc1=O`, the result in assay [3] and in assay [6] was Active. Further, the result in assay [5] was inactive.

Turning to `CCCCCCCCCCCCNc1c(Cc2ccccc2C)c(=O)oc2ccccc12`, the outcome in assay [5] was inactive. In assay [8], the pEC50 was 7.00.

Take `Cc1ccccc1Cc1c(NCCc2ccccc2)c2ccccc2oc1=O`: the result in assay [5] was inactive.
